# System: Tobacco mosaic virus
# Experiment: Antiviral activity against Tobacco mosaic virus (TMV) pre-treated with compound for 30 min followed by inoculation on left side of Nicotiana tabacum leaves assessed as virus inactivation effect measured 3 to 4 days post viral infection
# Assay type: functional, organism-based
# Summary of the method: (§1)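 Purified TMV is mixed with an equal volume of compound solution for 30 min. The mixture is rub-inoculated on the left half of N. tabacum leaves, and a solvent–virus mixture on the right half serves as control. Local lesions are recorded 3-4 days after inoculation. Inhibition % = (control − treated average lesions)/control × 100. Three repetitions. EC50 is derived from tests at several concentrations.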
row,SMILES,EC50
1,CCCCOP(=O)(OCCCC)C(N/C(SC)=C(/C#N)C(=O)OC)c1ccccc1 (stereo unspecified),55.5 µg/mL
2,CCOC(=O)/C(C#N)=C(\NC(c1ccccc1F)P(=O)(OCC)OCC)SC (stereo unspecified),118 µg/mL
3,CCOP(=O)(OCC)C(N/C(SC)=C(/C#N)C(N)=O)c1ccccc1F (stereo unspecified),151 µg/mL
4,CCOP(=O)(OCC)C(N/C(SC)=C(/C#N)C(=O)NCc1ccccc1)c1ccccc1F (stereo unspecified),128 µg/mL
5,CNCC(=O)N[C@@H](CO)C(=O)N[C@H]1[C@H](O)[C@@H](O)[C@H](n2ccc(N)nc2=O)O[C@@H]1C(N)=O [NINGNANMYCIN],50.9 µg/mL
6,CCCCOP(=O)(OCCCC)C(N/C(SC)=C(/C#N)C(=O)OCC)c1ccccc1 (stereo unspecified),62.6 µg/mL
7,CCCOP(=O)(OCCC)C(N/C(SC)=C(/C#N)C(=O)OCC)c1ccccc1 (stereo unspecified),159 µg/mL
8,CCOP(=O)(OCC)C(N/C(SC)=C(/C#N)C(=O)OC)c1ccccc1F (stereo unspecified),55.3 µg/mL
9,CCOCCOC(=O)/C(C#N)=C(\NC(c1ccccc1F)P(=O)(OCC)OCC)SC (stereo unspecified),167 µg/mL
10,CCCCOP(=O)(OCCCC)C(N/C(SC)=C(/C#N)C(=O)OCCOCC)c1ccccc1 (stereo unspecified),87.9 µg/mL

# System: Tobacco mosaic virus
# Experiment: Antiviral activity against Tobacco mosaic virus (TMV) pre-treated with 30.7 ug/mL compound for 30 min followed by inoculation on left side of Nicotiana tabacum leaves assessed as virus inactivation effect measured 3 to 4 days post viral infection
# Assay type: functional
# Summary of the method: as §1
row,SMILES,Activity
1,CCCCOP(=O)(OCCCC)C(N/C(SC)=C(/C#N)C(=O)OC)c1ccccc1 (stereo unspecified),37.6%
2,CCOC(=O)/C(C#N)=C(\NC(c1ccccc1F)P(=O)(OCC)OCC)SC (stereo unspecified),30.7%
3,CCOP(=O)(OCC)C(N/C(SC)=C(/C#N)C(N)=O)c1ccccc1F (stereo unspecified),26.9%
4,CCOP(=O)(OCC)C(N/C(SC)=C(/C#N)C(=O)NCc1ccccc1)c1ccccc1F (stereo unspecified),29%
5,CNCC(=O)N[C@@H](CO)C(=O)N[C@H]1[C@H](O)[C@@H](O)[C@H](n2ccc(N)nc2=O)O[C@@H]1C(N)=O [NINGNANMYCIN],42.1%
6,CCCCOP(=O)(OCCCC)C(N/C(SC)=C(/C#N)C(=O)OCC)c1ccccc1 (stereo unspecified),42.6%
7,CCCOP(=O)(OCCC)C(N/C(SC)=C(/C#N)C(=O)OCC)c1ccccc1 (stereo unspecified),20.9%
8,CCOP(=O)(OCC)C(N/C(SC)=C(/C#N)C(=O)OC)c1ccccc1F (stereo unspecified),40.8%
9,CCOCCOC(=O)/C(C#N)=C(\NC(c1ccccc1F)P(=O)(OCC)OCC)SC (stereo unspecified),20.8%
10,CCCCOP(=O)(OCCCC)C(N/C(SC)=C(/C#N)C(=O)OCCOCC)c1ccccc1 (stereo unspecified),27.8%

# System: Tobacco mosaic virus
# Experiment: Antiviral activity against Tobacco mosaic virus (TMV) pre-treated with 62.5 ug/mL compound for 30 min followed by inoculation on left side of Nicotiana tabacum leaves assessed as virus inactivation effect measured 3 to 4 days post viral infection
# Assay type: functional
# Summary of the method: as §1
row,SMILES,Activity
1,CCCCOP(=O)(OCCCC)C(N/C(SC)=C(/C#N)C(=O)OC)c1ccccc1 (stereo unspecified),53.7%
2,CCOC(=O)/C(C#N)=C(\NC(c1ccccc1F)P(=O)(OCC)OCC)SC (stereo unspecified),39.1%
3,CCOP(=O)(OCC)C(N/C(SC)=C(/C#N)C(N)=O)c1ccccc1F (stereo unspecified),35.8%
4,CCOP(=O)(OCC)C(N/C(SC)=C(/C#N)C(=O)NCc1ccccc1)c1ccccc1F (stereo unspecified),41.2%
5,CNCC(=O)N[C@@H](CO)C(=O)N[C@H]1[C@H](O)[C@@H](O)[C@H](n2ccc(N)nc2=O)O[C@@H]1C(N)=O [NINGNANMYCIN],60.1%
6,CCCCOP(=O)(OCCCC)C(N/C(SC)=C(/C#N)C(=O)OCC)c1ccccc1 (stereo unspecified),48.5%
7,CCCOP(=O)(OCCC)C(N/C(SC)=C(/C#N)C(=O)OCC)c1ccccc1 (stereo unspecified),33.1%
8,CCOP(=O)(OCC)C(N/C(SC)=C(/C#N)C(=O)OC)c1ccccc1F (stereo unspecified),52.5%
9,CCOCCOC(=O)/C(C#N)=C(\NC(c1ccccc1F)P(=O)(OCC)OCC)SC (stereo unspecified),34.4%
10,CCCCOP(=O)(OCCCC)C(N/C(SC)=C(/C#N)C(=O)OCCOCC)c1ccccc1 (stereo unspecified),42.8%

# System: Tobacco mosaic virus
# Experiment: Antiviral activity against Tobacco mosaic virus (TMV) pre-treated with 125 ug/mL compound for 30 min followed by inoculation on left side of Nicotiana tabacum leaves assessed as virus inactivation effect measured 3 to 4 days post viral infection
# Assay type: functional
# Summary of the method: as §1
row,SMILES,Activity
1,CCCCOP(=O)(OCCCC)C(N/C(SC)=C(/C#N)C(=O)OC)c1ccccc1 (stereo unspecified),66.9%
2,CCOC(=O)/C(C#N)=C(\NC(c1ccccc1F)P(=O)(OCC)OCC)SC (stereo unspecified),50.1%
3,CCOP(=O)(OCC)C(N/C(SC)=C(/C#N)C(N)=O)c1ccccc1F (stereo unspecified),46.2%
4,CCOP(=O)(OCC)C(N/C(SC)=C(/C#N)C(=O)NCc1ccccc1)c1ccccc1F (stereo unspecified),48.9%
5,CNCC(=O)N[C@@H](CO)C(=O)N[C@H]1[C@H](O)[C@@H](O)[C@H](n2ccc(N)nc2=O)O[C@@H]1C(N)=O [NINGNANMYCIN],70%
6,CCCCOP(=O)(OCCCC)C(N/C(SC)=C(/C#N)C(=O)OCC)c1ccccc1 (stereo unspecified),51.6%
7,CCCOP(=O)(OCCC)C(N/C(SC)=C(/C#N)C(=O)OCC)c1ccccc1 (stereo unspecified),47.9%
8,CCOP(=O)(OCC)C(N/C(SC)=C(/C#N)C(=O)OC)c1ccccc1F (stereo unspecified),60.6%
9,CCOCCOC(=O)/C(C#N)=C(\NC(c1ccccc1F)P(=O)(OCC)OCC)SC (stereo unspecified),44.2%
10,CCCCOP(=O)(OCCCC)C(N/C(SC)=C(/C#N)C(=O)OCCOCC)c1ccccc1 (stereo unspecified),53.8%

# System: Tobacco mosaic virus
# Experiment: Antiviral activity against Tobacco mosaic virus (TMV) pre-treated with 250 ug/mL compound for 30 min followed by inoculation on left side of Nicotiana tabacum leaves assessed as virus inactivation effect measured 3 to 4 days post viral infection
# Assay type: functional
# Summary of the method: as §1
row,SMILES,Activity
1,CCCCOP(=O)(OCCCC)C(N/C(SC)=C(/C#N)C(=O)OC)c1ccccc1 (stereo unspecified),70.2%
2,CCOC(=O)/C(C#N)=C(\NC(c1ccccc1F)P(=O)(OCC)OCC)SC (stereo unspecified),64.1%
3,CCOP(=O)(OCC)C(N/C(SC)=C(/C#N)C(N)=O)c1ccccc1F (stereo unspecified),49%
4,CCOP(=O)(OCC)C(N/C(SC)=C(/C#N)C(=O)NCc1ccccc1)c1ccccc1F (stereo unspecified),58.9%
5,CNCC(=O)N[C@@H](CO)C(=O)N[C@H]1[C@H](O)[C@@H](O)[C@H](n2ccc(N)nc2=O)O[C@@H]1C(N)=O [NINGNANMYCIN],80%
6,CCCCOP(=O)(OCCCC)C(N/C(SC)=C(/C#N)C(=O)OCC)c1ccccc1 (stereo unspecified),65.7%
7,CCCOP(=O)(OCCC)C(N/C(SC)=C(/C#N)C(=O)OCC)c1ccccc1 (stereo unspecified),50.1%
8,CCOP(=O)(OCC)C(N/C(SC)=C(/C#N)C(=O)OC)c1ccccc1F (stereo unspecified),69.7%
9,CCOCCOC(=O)/C(C#N)=C(\NC(c1ccccc1F)P(=O)(OCC)OCC)SC (stereo unspecified),48.8%
10,CCCCOP(=O)(OCCCC)C(N/C(SC)=C(/C#N)C(=O)OCCOCC)c1ccccc1 (stereo unspecified),62%

# System: Tobacco mosaic virus
# Experiment: Antiviral activity against Tobacco mosaic virus (TMV) inoculated on whole Nicotiana tabacum leaves followed by smearing with 500 ug/mL compound solution on left side of leaves assessed as viral infection curative effect measured 3 to 4 days post viral infection
# Assay type: functional
# Summary of the method: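 Whole same-age N. tabacum leaves are brush-inoculated with purified TMV (6 × 10^-3 mg/mL), washed with water and dried. The compound solution is then applied to the left half and solvent to the right half as control. Local lesions are counted 3-4 days after inoculation. Inhibition % is calculated from average lesion counts, control versus treated. Three repetitions.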
row,SMILES,Activity
1,CCCCOP(=O)(OCCCC)C(N/C(SC)=C(/C#N)C(N)=O)c1ccccc1 (stereo unspecified),25.4%
2,CCOP(=O)(OCC)C(N/C(SC)=C(/C#N)C(=O)OC)c1ccccc1 (stereo unspecified),56.7%
3,CCCCOP(=O)(OCCCC)C(N/C(SC)=C(/C#N)C(=O)OC)c1ccccc1 (stereo unspecified),60.2%
4,CCOC(=O)/C(C#N)=C(\NC(c1ccccc1F)P(=O)(OCC)OCC)SC (stereo unspecified),50.7%
5,CCOP(=O)(OCC)C(N/C(SC)=C(/C#N)C(N)=O)c1ccccc1F (stereo unspecified),25.4%
6,CCOP(=O)(OCC)C(N/C(SC)=C(/C#N)C(=O)NCc1ccccc1)c1ccccc1F (stereo unspecified),49.9%
7,CNCC(=O)N[C@@H](CO)C(=O)N[C@H]1[C@H](O)[C@@H](O)[C@H](n2ccc(N)nc2=O)O[C@@H]1C(N)=O [NINGNANMYCIN],55.8%
8,CCCCOP(=O)(OCCCC)C(N/C(SC)=C(/C#N)C(=O)OCC)c1ccccc1 (stereo unspecified),55.8%
9,CCCOP(=O)(OCCC)C(N/C(SC)=C(/C#N)C(=O)OCC)c1ccccc1 (stereo unspecified),50.5%
10,CCOP(=O)(OCC)C(N/C(SC)=C(/C#N)C(=O)OC)c1ccccc1F (stereo unspecified),58.4%
11,CCOCCOC(=O)/C(C#N)=C(\NC(c1ccccc1F)P(=O)(OCC)OCC)SC (stereo unspecified),52.7%
12,CCCCOP(=O)(OCCCC)C(N/C(SC)=C(/C#N)C(=O)OCCOCC)c1ccccc1 (stereo unspecified),51.8%

# System: Tobacco mosaic virus
# Experiment: Antiviral activity against Tobacco mosaic virus (TMV) pre-treated with 500 ug/mL compound for 30 min followed by inoculation on left side of Nicotiana tabacum leaves assessed as virus inactivation effect measured 3 to 4 days post viral infection
# Assay type: functional
# Summary of the method: as §1
row,SMILES,Activity
1,CCCCOP(=O)(OCCCC)C(N/C(SC)=C(/C#N)C(N)=O)c1ccccc1 (stereo unspecified),9.6%
2,CCOP(=O)(OCC)C(N/C(SC)=C(/C#N)C(=O)OC)c1ccccc1 (stereo unspecified),64.1%
3,CCCCOP(=O)(OCCCC)C(N/C(SC)=C(/C#N)C(=O)OC)c1ccccc1 (stereo unspecified),92.8%
4,CCOC(=O)/C(C#N)=C(\NC(c1ccccc1F)P(=O)(OCC)OCC)SC (stereo unspecified),74.1%
5,CCOP(=O)(OCC)C(N/C(SC)=C(/C#N)C(N)=O)c1ccccc1F (stereo unspecified),70.7%
6,CCOP(=O)(OCC)C(N/C(SC)=C(/C#N)C(=O)NCc1ccccc1)c1ccccc1F (stereo unspecified),73.4%
7,CNCC(=O)N[C@@H](CO)C(=O)N[C@H]1[C@H](O)[C@@H](O)[C@H](n2ccc(N)nc2=O)O[C@@H]1C(N)=O [NINGNANMYCIN],99.5%
8,CCCCOP(=O)(OCCCC)C(N/C(SC)=C(/C#N)C(=O)OCC)c1ccccc1 (stereo unspecified),84%
9,CCCOP(=O)(OCCC)C(N/C(SC)=C(/C#N)C(=O)OCC)c1ccccc1 (stereo unspecified),71%
10,CCOP(=O)(OCC)C(N/C(SC)=C(/C#N)C(=O)OC)c1ccccc1F (stereo unspecified),92.1%
11,CCOCCOC(=O)/C(C#N)=C(\NC(c1ccccc1F)P(=O)(OCC)OCC)SC (stereo unspecified),70%
12,CCCCOP(=O)(OCCCC)C(N/C(SC)=C(/C#N)C(=O)OCCOCC)c1ccccc1 (stereo unspecified),80.6%

# System: Tobacco mosaic virus
# Experiment: Antiviral activity against Tobacco mosaic virus (TMV) inoculated on 500 ug/mL compound smeared Nicotiana tabacum leaves assessed as protective effect against viral infection measured 3 to 4 days post viral infection
# Assay type: functional
# Summary of the method: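 Half-leaf assay on same-age N. tabacum leaves. The compound solution is applied to the left half and solvent to the right half as control. After 12 h, leaves dusted with silicon carbide are brush-inoculated with purified TMV (6 × 10^-3 mg/mL) and then rinsed with water. Local lesions are counted 3-4 days later. Inhibition % = (control lesions − treated lesions)/control lesions × 100. Three repetitions.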
row,SMILES,Activity
1,CCCCOP(=O)(OCCCC)C(N/C(SC)=C(/C#N)C(N)=O)c1ccccc1 (stereo unspecified),40.2%
2,CCOP(=O)(OCC)C(N/C(SC)=C(/C#N)C(=O)OC)c1ccccc1 (stereo unspecified),29.6%
3,CCCCOP(=O)(OCCCC)C(N/C(SC)=C(/C#N)C(=O)OC)c1ccccc1 (stereo unspecified),55.9%
4,CCOC(=O)/C(C#N)=C(\NC(c1ccccc1F)P(=O)(OCC)OCC)SC (stereo unspecified),48.3%
5,CCOP(=O)(OCC)C(N/C(SC)=C(/C#N)C(N)=O)c1ccccc1F (stereo unspecified),42.8%
6,CCOP(=O)(OCC)C(N/C(SC)=C(/C#N)C(=O)NCc1ccccc1)c1ccccc1F (stereo unspecified),47.7%
7,CNCC(=O)N[C@@H](CO)C(=O)N[C@H]1[C@H](O)[C@@H](O)[C@H](n2ccc(N)nc2=O)O[C@@H]1C(N)=O [NINGNANMYCIN],59.9%
8,CCCCOP(=O)(OCCCC)C(N/C(SC)=C(/C#N)C(=O)OCC)c1ccccc1 (stereo unspecified),56.5%
9,CCCOP(=O)(OCCC)C(N/C(SC)=C(/C#N)C(=O)OCC)c1ccccc1 (stereo unspecified),41.6%
10,CCOP(=O)(OCC)C(N/C(SC)=C(/C#N)C(=O)OC)c1ccccc1F (stereo unspecified),44%
11,CCOCCOC(=O)/C(C#N)=C(\NC(c1ccccc1F)P(=O)(OCC)OCC)SC (stereo unspecified),48.3%
12,CCCCOP(=O)(OCCCC)C(N/C(SC)=C(/C#N)C(=O)OCCOCC)c1ccccc1 (stereo unspecified),44.4%

# From ChEMBL document CHEMBL3045617, “Synthesis and antiviral activities of cyanoacrylate derivatives containing an alpha-aminophosphonate moiety” (J Agric Food Chem, 2008)
